Measurements reported in ChEMBL document CHEMBL1177866, “Synthesis, antiproliferative activity evaluation and structure-activity relationships of novel aromatic urea and amide analogues of N-phenyl-N'-(2-chloroethyl)ureas” (Eur J Med Chem, 2010).
Activity calls are given as the source filed them. No cut-off for these calls is given here.

Columns and labels:
M21 = assay: Antiproliferative activity against human M21 cells after 48 hrs; type: functional, cell-based; settings: M21, 48 h
Procedure, shortened: (§1)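 TCA fixation, sulforhodamine B stain, absorbance 585 nm minus day-of-treatment background plate; inhibition vs DMSO control; at least triplicate; IC50 accepted if within-experiment variability under 10%.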

HT-29 = assay: Antiproliferative activity against human HT-29 cells after 48 hrs; type: functional, cell-based; settings: HT-29, 48 h; procedure, shortened: as §1
MCF7 = assay: Antiproliferative activity against human MCF7 cells after 48 hrs; type: functional, cell-based; settings: MCF7, 48 h; procedure, shortened: as §1
[1] = biological target: Tubulin beta (Homo sapiens) (UniProt P68371+Q9H4B7+Q13509+P04350+Q3ZCM7+P07437+Q13885+Q9BVA1+Q9BUF5+A6NNZ2); assay: inhibition of beta tubulin acylation in human M21 cells assessed as beta-tubulin band migration by Western blotting; type: cell-based
Procedure, shortened: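 Floating plus adherent cells pooled, lysed in Laemmli buffer, 10% SDS-PAGE, nitrocellulose; blocked in TBS pH 7.4 with 5% milk/0.1% Tween 20, probed with monoclonal anti-β-tubulin 1:500 then peroxidase anti-mouse 1:2500.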

SMILES	IC50 (M21) [µM]	IC50 (HT-29) [µM]	IC50 (MCF7) [µM]	Activity [1]
C=CC(=O)Nc1cccc(CCCCC(C)=O)c1	33	29	99	–
CCCCCc1cccc(NC(=O)CCl)c1	1.4	12	5.7	inactive
O=C(CCl)NC(=O)Nc1ccc(I)cc1	8.1	11	4.9	–
C=CC(=O)Nc1cccc(CCCCCO)c1	98	> 100	> 100	–
O=C(CCCl)Nc1ccc(I)cc1	20	18	26	inactive
CC(C)(C)c1ccc(CNC(=O)CCl)cc1	16	18	23	inactive
CC(C)(C)c1ccc(CNC(=O)NCCCCl)cc1	11	19	17	–
CC(C)(C)c1ccc(NC(=O)NC(=O)CCl)cc1	1.4	6.5	2	–
COCCCCCc1cccc(NC(=O)NC(=O)CCl)c1	4.2	10	6.1	inactive
COCCCCCc1cccc(NC(=O)CCCCl)c1	> 100	> 100	> 100	–
CC(C)(C)c1ccc(CNC(=O)NC(=O)CCl)cc1	2.4	7.1	2.8	inactive
C=CC(=O)Nc1ccc(I)cc1	11	15	17	inactive
O=C(NCCCCl)Nc1cccc(CCCCCO)c1	35	19	> 100	–
CC(=O)CCCCc1cccc(NC(=O)CCCl)c1	> 100	> 100	> 100	–
O=C(CCl)Nc1ccc(I)cc1	5.1	9.7	6.2	inactive
C=CC(=O)NCc1ccc(C(C)(C)C)cc1	72	> 100	> 100	–
CC(C)(C)c1ccc(CNC(=O)CCCCl)cc1	69	72	92	–
C=CC(=O)Nc1ccc(C(C)(C)C)cc1	22	24	29	inactive
CC(C)(C)c1ccc(NC(=O)NCCCCl)cc1	35	28	49	–
CCCCCc1cccc(NC(=O)NCCCCl)c1	24	28	26	–
CCNC(=O)NCc1ccc(C(C)(C)C)cc1	> 100	> 100	> 100	–
COCCCCCc1cccc(NC(=O)CCCl)c1	> 100	> 100	> 100	–
O=C(CCCCl)Nc1ccc(I)cc1	> 100	> 100	> 100	–

SMILES	IC50 (M21) [µM]	IC50 (HT-29) [µM]	IC50 (MCF7) [µM]	Activity [1]
CCNC(=O)Nc1cccc(CCCCCOC)c1	> 100	> 100	> 100	–
O=C(CCl)NC(=O)Nc1cccc(CCCCCO)c1	4.6	10	5.7	inactive
O=C(NCCCCl)Nc1ccc(I)cc1	> 100	90	> 100	–
O=C(CCCCl)Nc1cccc(CCCCCO)c1	> 100	> 100	> 100	–
CC(C)(C)c1ccc(CNC(=O)CCCl)cc1	> 100	87	67	–
CCCCCc1cccc(NC(=O)CCCl)c1	54	46	54	–
CC(C)(C)c1ccc(NC(=O)CCCl)cc1	74	88	49	–
C=CC(=O)Nc1cccc(CCCCC)c1	27	31	49	–
CCNC(=O)Nc1cccc(CCCCCO)c1	> 100	> 100	> 100	–
O=C(CCCl)Nc1cccc(CCCCCO)c1	> 100	> 100	> 100	–
CC(C)(C)c1ccc(NC(=O)CCl)cc1	5.4	15	5.4	inactive
CCCCCc1cccc(NC(=O)NC(=O)CCl)c1	3.5	8.4	8.3	inactive
CCNC(=O)Nc1cccc(CCCCC(C)=O)c1	> 100	40	> 100	–
CC(=O)CCCCc1cccc(NC(=O)CCCCl)c1	> 100	> 100	> 100	–
COCCCCCc1cccc(NC(=O)NCCCCl)c1	51	56	50	–
CC(C)(C)c1ccc(NC(=O)CCCCl)cc1	> 100	> 100	> 100	–
CC(=O)CCCCc1cccc(NC(=O)NCCCCl)c1	36	41	71	–
COCCCCCc1cccc(NC(=O)CCl)c1	6.9	13	12	inactive
CCCCCc1cccc(NC(=O)CCCCl)c1	> 100	> 100	> 100	–
C=CC(=O)Nc1cccc(CCCCCOC)c1	48	40	> 100	–
CCNC(=O)Nc1ccc(I)cc1	> 100	> 100	> 100	–
CCCCCc1cccc(NC(=O)NCC)c1	36	16	67	–
